# STAT1 act: STAT1 signaling activation. NIH 3T3 STAT1-luciferase reporter, IFN-gamma, luminescence; 100% = IFN-gamma alone, no compound. AID 932. 200,000 tested, 2.6% active. activation (% of control), % at 5.5 µM;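 active = activation above the screen-wide mean activation plus 3 SD, cut at about 130% in these data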;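 note: raw ratio to IFN-gamma control signal so 100% means no change and 0% no light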
# STAT3 blocker: STAT3 signaling inhibition; U3A cells, IL-6 STAT3-luciferase reporter, luminescence; host cell line lacks STAT1; inhibition, % at 5.5 µM; 190,000 tested, 0.89% active;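 active = inhibition above the mean inhibition across all screened compounds plus 3 SD, cut at about 44% in these data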;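 note: 0% = DMSO only wells and 100% = 100 µM nifuroxazide control wells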
# NF-kB expr up: NF-kB expression increase, human neuronal cells. fold change at 12.5 µM. 190,000 tested, 1.6% active. NF-kB reporter expression; stronger effect = higher value. AID 1239; in the data active = fold change above about 3.3
# STAT3 act: increases IL-6 driven STAT3 reporter signal. activation (% of control), % at 5.6 µM. AID 871. 190,000 tested, 0.91% active. U3A cells, IL-6 STAT3-luciferase reporter, luminescence; 100% = signal with IL-6 EC80 alone;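 active = activation above the screen-wide mean of compound activation plus 3 SD, cut at about 130% in these data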;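 note: 0% = background luminescence of wells with medium and substrate only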
#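 Material: STAT1-lacking human U3A cells, STAT3 luciferase reporter | Benchmarks: IL-6-only wells as 100% reference | Probe or stimulus: IL-6 (33 ng/mL) | Timing: Compound 1 h, then IL-6 6 h at 37 °C | Detection: Luminescence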
# STAT1 blocker: STAT1 signaling inhibition; AID 920; inhibition, % at 5.5 µM; 200,000 tested, 0.35% active; NIH 3T3 STAT1-luciferase reporter, IFN-gamma, luminescence;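 active = inhibition above a set limit, the mean inhibition across all tested compounds plus 3 SD, cut at about 34% in these data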;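 note: 0% = IFN-gamma with DMSO and 100% = IFN-gamma with 300 µM nifuroxazide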
# APP 5'UTR act: activates APP 5'UTR luciferase reporter; 190,000 tested, 1% active; SH-SY5Y APP 5'UTR luciferase reporter, luminescence; zero percent = DMSO vehicle wells; activation, % at 2 µM; AID 1276;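 active = activation above a set limit, based on mean plus 3 SD of controls, cut at about 140% in these data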
# STAT1 activ conf: confirmation of STAT1 signaling activators; shares compounds with STAT1 act; NIH 3T3 STAT1-luciferase reporter, IFN-gamma potentiation, luminescence; 100% = IFN-gamma EC80 alone, no compound; activation (% of control), % at 5.7 µM; 1,200 tested, 97% active;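 active = activation above a set limit carried over from the earlier primary STAT1 screen, cut at about 140% in these data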;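 note: simple ratio to median IFN-gamma plus DMSO wells so 0% means no light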
# NFkB act STAT1ct: NF-kappaB activation in STAT1 activator counter-screen; activation (% of control), % at 5.7 µM; 1,200 tested, 43% active; shares compounds with STAT1 act; HEK293T NF-kB luciferase reporter, TNF-alpha stimulated, luminescence; 100% = TNF-alpha with vehicle only;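 active = activation above the mean of solvent-only control wells plus 3 SD, set per campaign, cut at about 130% in these data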;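 note: TNF-alpha given at a submaximal dose yielding about 80% of full reporter signal; values are well signal over median control so 100% means no change and 0% no light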
# STAT3 act 2: human STAT3 activation in STAT1 activator counter-screen | AID 1316 | U3A cells STAT3-luciferase reporter, IL-6, luminescence; cells lack STAT1; 100 = IL-6 alone, no compound effect | activation (% of control), % at 5.7 µM | shares compounds with STAT1 act | 1,200 tested, 46% active;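 active = activation above the solvent-only control well mean plus 3 SD, set per plate batch, cut at about 110% in these data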;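 note: 0% = no luminescence and 100% = median IL-6 plus DMSO wells; higher means more STAT3 reporter activation so hits are non-selective activators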
# An asterisk follows results filed as active; . = no result shown. A selection: hits, their analogues and other compounds. The true share with any hit is near 4.9%.
SMILES,STAT1 act,STAT3 blocker,NF-kB expr up,STAT3 act,STAT1 blocker,APP 5'UTR act,STAT1 activ conf,NFkB act STAT1ct,STAT3 act 2
CCOc1ccc2nc(SCC#N)c(C#N)cc2c1,165.0*,24.6,1.72,82.0,-71.1,18.7,165.6*,111.0,86.2
CCOc1ccc(NC(=O)c2csc3c2CCCC3)cc1,171.4*,-4.9,3.85*,104.1,-78.6,126.9,197.9*,138.7*,103.9
CNC(=O)CSc1ncnc2c1cnn2-c1ccccc1,114.5,14.2,1.82,93.0,-18.2,20.2,.,.,.
O=c1c2ccccc2nnn1CSc1ccccc1,165.2*,25.0,4.33*,77.9,-71.8,157.8*,192.4*,109.1,99.8
CC(=O)CC(=O)Nc1ncccn1,97.3,-1.8,1.14,102.7,0.5,-4.7,.,.,.
CSCCC(NC(=O)c1ccc(Cl)cc1)C(=O)OCC(=O)c1ccc[nH]1 (centres undefined),100.1,5.4,1.12,91.5,-0.1,14.2,.,.,.
O=C(Cc1cccc2ccccc12)Nc1nc2ccccc2[nH]1,98.4,-10.0,1.03,106.8,1.7,-9.0,.,.,.
c1ccc(-c2csc(N3CCSCC3)n2)cc1,159.9*,3.9,2.48,97.3,-63.1,34.9,129.1*,125.8,96.0
c1ccc2nc3c(nc2c1)[nH]c1ccccc13,160.1*,-12.5,5.9*,116.4,-66.0,257.3*,202.2*,131.5,126.1*
COc1cc(C)ccc1OCCOCCOc1cc(C)c(C)cc1Br,97.5,-6.1,0.94,108.5,2.8,-0.8,.,.,.
CCc1ccc(C2=NN(S(C)(=O)=O)C(c3cccs3)C2)cc1 (centres undefined),156.5*,-27.0,8.37*,126.1,-61.5,182.4*,217.8*,142.0*,128.5*
CCOc1ccc(OCc2ccc(C(=O)N/N=C(\C)c3ccccn3)cc2)cc1,168.8*,-15.8,2.12,115.1,-74.8,-78.5,145.6*,188.2*,91.3
COCCCN(C(C)=O)c1nc(-c2ccc(OC)cc2)cs1,155.5*,-4.4,2.13,108.6,-60.9,7.5,144.5*,100.3,111.7*
Cc1nn(-c2ccccc2)c2c1C(c1ccccc1)C(C#N)=C(N)O2 (centres undefined),96.4,-22.3,1.05,122.4,3.9,25.7,.,.,.
CCC(=O)Nc1ccc(/C(C)=N/NC(=O)c2c(Br)c(C)nn2C)cc1,90.9,-0.5,0.88,99.6,10.2,-7.3,.,.,.
Cc1cc(C)c(C(=O)COC(=O)c2cccnc2Cl)c(C)c1,122.5,14.5,1.63,89.8,-24.9,7.8,.,.,.
O=C(COc1ccccc1[N+](=O)[O-])N/N=C/c1cccs1,105.9,11.4,1.24,90.1,-6.6,30.1,.,.,.
CCn1c(O)c(/C=C2\C=Nc3ccccc32)sc1=O,178.5*,-26.9,3.06,126.1,-88.2,154.2*,174.6*,140.0*,126.3*
N#Cc1sc2nc(-c3ccccc3)cc(-c3ccco3)c2c1N,106.9,13.0,1.17,90.9,-7.5,-17.3,.,.,.
COc1ccc(C(=O)CSc2nnc3ccccn23)cc1OC,103.5,-7.5,1.34,115.2,-5.9,11.3,.,.,.
CCN1C(=S)SC(=O)C1=C1C=C(C)N(Cc2ccco2)C(C)=C1,197.8*,-9.6,3.05,114.0,-103.6,122.0,277.9*,150.8*,126.5*
O=C(CNC(=O)c1cccc(F)c1)N/N=C/C=C/c1ccccc1,99.5,7.7,1.02,97.7,-1.3,20.1,.,.,.

# Assay outcomes from PubChem BioAssay.
